Calls of active or inactive are those of the source. The calls are words filed in the database; no cut-off is given here.
Assays:
Type in all cases: functional
[1] = Cytotoxicity against human CNS cancer cells after 48 hrs by coulter counting; settings: Cancer cell lines
How it was run: (§1)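 NCI 60-cell-line panel covering nine tumour subpanels, tested over a 5-log dose range. Compounds were dissolved in DMSO and diluted in phosphate-buffered saline to a final DMSO below 1%. Wells held 6 × 10⁴ cells/ml and were run in duplicate. Controls contained PBS and DMSO at matching dilutions. Incubation was at 37 °C in humidified 5% CO₂. GI₅₀, TGI and LC₅₀ were reported.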

[2] = Cytotoxicity against human melanoma cells after 48 hrs by coulter counting; settings: Melanoma cell; for CC50: read-out: LC50 (the source's name); how it was run: as §1
[3] = Cytotoxicity against human renal cancer cells after 48 hrs by coulter counting; settings: Cancer cell lines; how it was run: as §1
[4] = Cytotoxicity against human prostate cancer cells after 48 hrs by coulter counting; settings: Cancer cell lines; how it was run: as §1
NSCLC = assay: Cytotoxicity against human NSCLC cells after 48 hrs by coulter counting; settings: for CC50: read-out: LC50 (the source's name); how it was run: as §1
HCT-15 = assay: Growth inhibition of human HCT15 cells at 10 uM after 48 hrs by coulter counting
How it was run: (§2)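 Single-dose primary screen across the full NCI 60-cell-line panel. Stocks were made in DMSO and diluted in PBS to a final DMSO below 1%. Cultures at 6 × 10⁴ cells/ml were run in duplicate wells alongside PBS/DMSO vehicle controls at 37 °C in humidified 5% CO₂. Data were expressed as percent growth of treated cells.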

UACC-257 = assay: Growth inhibition of human UACC257 cells at 10 uM after 48 hrs by coulter counting
How it was run: (§3)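 Single-dose screen in the NCI 60 human tumor cell line panel (nine subpanels). Compounds dissolved in DMSO and diluted in phosphate buffered saline, keeping final DMSO below 1%. Added in duplicate wells to cells at 6 × 10⁴ cells/ml. Controls held PBS and DMSO at matching dilutions. Incubated at 37 °C, humidified, 5% CO₂. Reported as percent growth of treated cells.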

UACC-62 = assay: Growth inhibition of human UACC62 cells at 10 uM after 48 hrs by coulter counting; how it was run: as §3
CCRF-CEM = assay: Growth inhibition of human CCRF-CEM cells at 10 uM after 48 hrs by coulter counting; settings: read-out: GI; how it was run: as §2
HL-60(TB) = assay: Growth inhibition of human HL-60(TB) cells at 10 uM after 48 hrs by coulter counting; settings: HL-60, 48 h, read-out: GI
How it was run: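 Test compound was dissolved in DMSO and diluted in phosphate-buffered saline to a final DMSO level below 1%. Dilutions were plated in duplicate with cell culture at 6 × 10⁴ cells/ml. Vehicle controls held PBS and DMSO at matching dilutions. Incubation was at 37 °C, humidified, under 5% CO₂. Data were reported as percent growth of treated cells.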

K562 = assay: Growth inhibition of human K562 cells at 10 uM after 48 hrs by coulter counting; settings: K562, 48 h, read-out: GI; how it was run: as §2
MOLT-4 = assay: Growth inhibition of human MOLT4 cells at 10 uM after 48 hrs by coulter counting; how it was run: as §2
RPMI-8226 = assay: Growth inhibition of human RPMI8226 cells at 10 uM after 48 hrs by coulter counting; how it was run: as §2
A549 = assay: Growth inhibition of human A549 cells at 10 uM after 48 hrs by coulter counting; settings: A549, 48 h, read-out: GI; how it was run: as §2
HOP-62 = assay: Growth inhibition of human HOP62 cells at 10 uM after 48 hrs by coulter counting; how it was run: as §2
NCI-H23 = assay: Growth inhibition of human NCI-H23 cells at 10 uM after 48 hrs by coulter counting; settings: NCI-H23, 48 h, read-out: GI; how it was run: as §2
HT-29 = assay: Growth inhibition of human HT-29 cells at 10 uM after 48 hrs by coulter counting; how it was run: as §2
KM12 = assay: Growth inhibition of human KM12 cells at 10 uM after 48 hrs by coulter counting; how it was run: as §2
SF-268 = assay: Growth inhibition of human SF268 cells at 10 uM after 48 hrs by coulter counting; settings: SF-268, 48 h, read-out: GI; how it was run: as §2
SF-295 = assay: Growth inhibition of human SF295 cells at 10 uM after 48 hrs by coulter counting; settings: SF-295, 48 h, read-out: GI; how it was run: as §2
SNB-19 = assay: Growth inhibition of human SNB19 cells at 10 uM after 48 hrs by coulter counting; settings: SNB-19, 48 h, read-out: GI; how it was run: as §2
SNB-75 = assay: Growth inhibition of human SNB75 cells at 10 uM after 48 hrs by coulter counting; settings: SNB-75, 48 h, read-out: GI; how it was run: as §2
LOX IMVI = assay: Growth inhibition of human LOXIMVI cells at 10 uM after 48 hrs by coulter counting; how it was run: as §2
M14 = assay: Growth inhibition of human M14 cells at 10 uM after 48 hrs by coulter counting; how it was run: as §2
SK-MEL-2 = assay: Growth inhibition of human SK-MEL-2 cells at 10 uM after 48 hrs by coulter counting; settings: SK-MEL-2, 48 h, read-out: GI; how it was run: as §2
ACHN = assay: Growth inhibition of human ACHN cells at 10 uM after 48 hrs by coulter counting; how it was run: as §2
CAKI-1 = assay: Growth inhibition of human Caki1 cells at 10 uM after 48 hrs by coulter counting; how it was run: as §2
UO-31 = assay: Growth inhibition of human UO31 cells at 10 uM after 48 hrs by coulter counting; how it was run: as §3
DU-145 = assay: Growth inhibition of human DU145 cells at 10 uM after 48 hrs by coulter counting; how it was run: as §2
MCF7 = assay: Growth inhibition of human MCF7 cells at 10 uM after 48 hrs by coulter counting; settings: MCF7, 48 h, read-out: GI; how it was run: as §2
BT-549 = assay: Growth inhibition of human BT549 cells at 10 uM after 48 hrs by coulter counting; settings: BT-549, 48 h, read-out: GI; how it was run: as §2
T47D = assay: Growth inhibition of human T47D cells at 10 uM after 48 hrs by coulter counting; settings: read-out: GI; how it was run: as §3
OVCAR-3 = assay: Growth inhibition of human OVCAR3 cells at 10 uM after 48 hrs by coulter counting; how it was run: as §2
OVCAR-8 = assay: Growth inhibition of human OVCAR8 cells at 10 uM after 48 hrs by coulter counting; settings: OVCAR-8, 48 h, read-out: GI; how it was run: as §2
SN12C = assay: Growth inhibition of human SN12C cells at 10 uM after 48 hrs by coulter counting; settings: read-out: GI; how it was run: as §2
TK-10 = assay: Growth inhibition of human TK10 cells at 10 uM after 48 hrs by coulter counting; settings: TK-10, 48 h, read-out: GI; how it was run: as §3
[5] = Cytotoxicity against human colon cancer cells after 48 hrs by coulter counting; settings: Cancer cell lines; how it was run: as §1

CCN1CC2=C(N=C3SC=CN3C2c2ccc(OC)c(OC)c2)/C(=C/c2ccc(OC)c(OC)c2)C1 (stereo not drawn)
GI50 [1]: 3.3 µM | LC50 [1]: 82.8 µM | TGI [1]: 26.7 µM | GI50 [2]: 3.4 µM | TGI [2]: 10.1 µM | CC50 [2]: 44.6 µM | GI50 [3]: 3.1 µM | LC50 (concentration giving 50% net cell kill) [3]: 52.8 µM | TGI [3]: 9.8 µM | GI50 [4]: 3.4 µM | LC50 (concentration killing 50% of cells) [4]: 68.4 µM | TGI [4]: 29.8 µM | GI50 (NSCLC): 3.2 µM | TGI (NSCLC): 40.1 µM | CC50 (NSCLC): 76.5 µM | inhibition of growth at 10 µM (HCT-15; HCT-15, 48 h, read-out: GI): 75.8% | inhibition of growth at 10 µM (UACC-257; UACC-257, 48 h, read-out: GI): 63.2% | inhibition of growth at 10 µM (UACC-62; UACC-62, 48 h, read-out: GI): 62.4% | inhibition of growth at 10 µM (CCRF-CEM): 94% | inhibition of growth at 10 µM (HL-60(TB)): 48.3% | inhibition of growth at 10 µM (K562): 95.2% | inhibition of growth at 10 µM (MOLT-4; MOLT-4, 48 h, read-out: GI): 67.9% | growth inhibition (GI) (RPMI-8226): Active | inhibition of growth at 10 µM (A549): 61.1% | inhibition of growth at 10 µM (HOP-62; HOP-62, 48 h, read-out: GI): 84.7% | inhibition of growth at 10 µM (NCI-H23): 43.9% | growth inhibition (GI) (HT-29): Active | growth inhibition (GI) (KM12): Active | inhibition of growth at 10 µM (SF-268): 76% | inhibition of growth at 10 µM (SF-295): 82.2% | inhibition of growth at 10 µM (SNB-19): 52.9% | inhibition of growth at 10 µM (SNB-75): 71.4% | growth inhibition (GI) (LOX IMVI): Active | inhibition of growth at 10 µM (M14; M14, 48 h, read-out: GI): 94.3% | inhibition of growth at 10 µM (SK-MEL-2): 11.5% | inhibition of growth at 10 µM (ACHN; read-out: GI): 79.5% | growth inhibition (GI) (CAKI-1): Active | inhibition of growth at 10 µM (UO-31; UO-31, 48 h, read-out: GI): 40.7% | growth inhibition (GI) (DU-145): Active | inhibition of growth at 10 µM (MCF7): 80.5% | inhibition of growth at 10 µM (BT-549): > 10% | inhibition of growth at 10 µM (T47D): > 10% | growth inhibition (GI) (OVCAR-3): Active | inhibition of growth at 10 µM (OVCAR-8): 95.9% | inhibition of growth at 10 µM (SN12C): 83.1% | inhibition of growth at 10 µM (TK-10): 46.5% | GI50 [5]: 2 µM | LC50 (concentration giving 50% net cell kill) [5]: 29.3 µM | TGI [5]: 4.3 µM

CCN1CC2=C(N=C3SC=C(C)N3C2c2ccc(OC)c(OC)c2)/C(=C/c2ccc(OC)c(OC)c2)C1 (stereo not drawn)
GI50 [1]: 5.7 µM | LC50 [1]: > 100 µM | TGI [1]: 40.1 µM | GI50 [2]: 2.7 µM | TGI [2]: 10.8 µM | CC50 [2]: 54.4 µM | GI50 [3]: 2.5 µM | LC50 (concentration giving 50% net cell kill) [3]: 47.1 µM | TGI [3]: 8.9 µM | GI50 [4]: 2.8 µM | LC50 (concentration killing 50% of cells) [4]: 79.2 µM | TGI [4]: 53.4 µM | GI50 (NSCLC): 3 µM | TGI (NSCLC): 44.2 µM | CC50 (NSCLC): 86.5 µM | growth inhibition (GI) (HCT-15): Active | growth inhibition (GI) (UACC-257): Active | growth inhibition (GI) (UACC-62): Active | inhibition of growth at 10 µM (CCRF-CEM): 97.8% | inhibition of growth at 10 µM (HL-60(TB)): 72.1% | inhibition of growth at 10 µM (K562): 96.4% | growth inhibition (GI) (MOLT-4): Active | growth inhibition (GI) (RPMI-8226): Active | inhibition of growth at 10 µM (A549): 93.2% | growth inhibition (GI) (HOP-62): Active | inhibition of growth at 10 µM (NCI-H23): 67.6% | growth inhibition (GI) (HT-29): Active | growth inhibition (GI) (KM12): Active | inhibition of growth at 10 µM (SF-268): 89.4% | inhibition of growth at 10 µM (SF-295): 69.2% | inhibition of growth at 10 µM (SNB-19): 61% | inhibition of growth at 10 µM (SNB-75): 68.1% | growth inhibition (GI) (LOX IMVI): Active | growth inhibition (GI) (M14): Active | inhibition of growth at 10 µM (SK-MEL-2): 27.4% | growth inhibition (GI) (ACHN): Active | growth inhibition (GI) (CAKI-1): Active | growth inhibition (GI) (UO-31): Active | growth inhibition (GI) (DU-145): Active | inhibition of growth at 10 µM (MCF7): 84.5% | inhibition of growth at 10 µM (BT-549): 57% | inhibition of growth at 10 µM (T47D): 26.2% | growth inhibition (GI) (OVCAR-3): Active | inhibition of growth at 10 µM (OVCAR-8): 96.5% | inhibition of growth at 10 µM (SN12C): 93.7% | inhibition of growth at 10 µM (TK-10): 98.8% | GI50 [5]: 2.1 µM | LC50 (concentration giving 50% net cell kill) [5]: 35.3 µM | TGI [5]: 5.6 µM

Source: ChEMBL document CHEMBL1926614, “Substituted thiazoles V. synthesis and antitumor activity of novel thiazolo[2,3-b]quinazoline and pyrido[4,3-d]thiazolo[3,2-a]pyrimidine analogues” (2012)
